# Measurements: ChEMBL document CHEMBL3352206, “Discovery of substituted 4-aminoquinazolines as selective Toll-like receptor 4 ligands” (Bioorg Med Chem Lett, 2014)
# The source made the active and inactive calls. The calls are words filed in the database; no cut-off is given here.
# Key:
# [1] = biological target: Toll-like receptor 4 (Homo sapiens) (UniProt O00206); test: Activation of human TLR4 fransfectoma in HEK Blue cells at 0.5 uM relative to LPS; assay type: cell-based; details: HEK293
# In short: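 hTLR4 HEK Blue transfectoma cells incubated with compound at 0.5 μM for 20–22 h; SEAP read by QuantiBlue OD630. Values normalized to LPS (100 ng/mL) positive control set at 100.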
# [2] = test system: PBMC; test: Induction of IL-8 level in human PBMC at 0.5 uM by ELISA relative to LPS; assay type: functional
# In short: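 Primary human PBMC stimulated overnight with compound at 0.5 μM; IL-8 in supernatant by ELISA, normalized to LPS (100 ng/mL) set at 100.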
# [3] = test system: HepG2; test: Cytotoxicity against human HepG2 cells at 10 uM by MTT assay; assay type: functional
# In short: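 HepG2 viability by MTT at 10 μM compound; OD570–650 normalized to vehicle-treated cells in the same experiment.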
# [4] = test system: BMDC; test: Induction of CD86 expression in wild type CD11c+ population of mouse BMDC; assay type: functional
# In short: (§1)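 BMDC from wild-type or Tlr4−/− mice treated with compound or vehicle (0.5% DMSO); stained for CD11c plus CD40, CD80 or CD86. Marker expression assessed by flow cytometry on gated CD11c+ cells.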
# [5] = biological target: T1, Toll-like receptor 4/MD-2 (Homo sapiens) (UniProt O00206+Q9Y6Y9); test: Activation of human TLR4/MD2 complex expressed in HEK293 Blue cells coexpressing CD14 assessed as SEAP secretion at 10 uM after 20 to 24 hrs by SEAPorter assay in presence of Rhodobacter sphaeroides LPS; assay type: cell-based
# In short: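 hTLR4/MD-2/CD14 transfectoma cells given 10 μM compound or 10 ng/mL LPS, with or without the TLR4 antagonist LPS-RS (Rhodobacter sphaeroides LPS; 12, 111, 1000 ng/mL). TLR4/NF-κB activation read as SEAP in supernatant. One-way ANOVA with Dunnett's test versus vehicle.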
# [6] = Cytotoxicity against mouse BMDC at 10 uM after 18 hrs incubation by MTT assay
# In short: (§2)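 Human PBMC or mouse BMDC incubated 18 h with compound at 10 μM; viability by MTT assay, reported as percent.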
# [7] = test system: BMDC; test: Induction of CD40 expression in wild type CD11c+ population of mouse BMDC; assay type: functional; in short: as §1
# [8] = test system: BMDC; test: Induction of CD40 expression in TLR4-deficient CD11c+ population of mouse BMDC; assay type: functional; in short: as §1
# [9] = test system: PBMC; test: Induction of IL-8 expression in human PBMC by ELISA in presence of polymyxin B; assay type: functional, cell-based
# In short: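 Human PBMC incubated overnight with compound, alone or with polymyxin B (10 μg/mL); IL-8 in supernatant by ELISA. Mean ± SEM of triplicates, two independent experiments.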
# [10] = test system: BMDC; test: Induction of CD86 expression in TLR4-deficient CD11c+ population of mouse BMDC; assay type: functional; in short: as §1
# [11] = test system: PBMC; test: Induction of IL-8 level in human PBMC at < 1 uM by ELISA; assay type: functional, cell-based
# In short: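 Mouse BMDC or human PBMC stimulated overnight with graded compound concentrations; IL-6 (mouse) or IL-8 (human) in supernatant by ELISA. Mean ± SEM of triplicates, two independent experiments.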
# [12] = biological target: Toll-like receptor 4 (Homo sapiens) (UniProt O00206); test: Activation of human TLR4 complex expressed in MD2-deficient HEK293 Blue cells coexpressing CD14 assessed as SEAP secretion at 10 uM after 20 to 24 hrs by SEAPorter assay; assay type: cell-based
# [13] = biological target: T1, Toll-like receptor 4/MD-2 (Homo sapiens); test: Activation of human TLR4/MD2 complex expressed in HEK293 Blue cells assessed as SEAP secretion at 10 uM after 20 to 24 hrs by SEAPorter assay
# [14] = test system: PBMC; test: Induction of CD83 expression in CD11c+ HLA-DR+ population of human PBMC; assay type: functional, cell-based
# In short: (§3)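 Human PBMC incubated overnight with compound at 5 μM; CD80 and CD83 measured by flow cytometry on gated CD11c+HLA-DR+ cells. Two independent experiments.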
# [15] = test system: PBMC; test: Induction of CD80 expression in CD11c+ HLA-DR+ population of human PBMC; assay type: functional, cell-based; in short: as §3
# [16] = test system: BMDC; test: Induction of CD80 expression in wild type CD11c+ population of mouse BMDC; assay type: functional; in short: as §1
# [17] = test system: PBMC; test: Cytotoxicity against human PBMC at 10 uM after 18 hrs incubation by MTT assay; assay type: cell-based; in short: as §2
# [18] = biological target: T1, Toll-like receptor 4/MD-2 (Homo sapiens); test: Activation of human TLR4/MD2 complex expressed in HEK293 Blue cells coexpressing CD14 assessed as SEAP secretion at 10 uM after 20 to 24 hrs by SEAPorter assay; assay type: cell-based
# [19] = test system: L929; test: Induction of type 1 IFN release in mouse L929-ISRE cells assessed as luciferase release at 10 uM; assay type: functional, cell-based
# In short: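 Human PBMC incubated overnight with compound (10 μM), LPS (10 ng/mL) or vehicle; type I IFN in supernatant quantified as luciferase release from L929-ISRE reporter cells. Mean ± SEM of triplicates.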
# [20] = test system: BMDC; test: Induction of CD80 expression in TLR4-deficient CD11c+ population of mouse BMDC; assay type: functional; in short: as §1
# [21] = biological target: T1, Toll-like receptor 4/MD-2 (Homo sapiens); test: Activation of human TLR4/MD2 complex in human THP1 cells assessed as induction of NFkappaB activation incubated for 18 hrs; assay type: cell-based; details: THP-1
# In short: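 CellSensor THP-1 or RAW264.7 cells carrying an NF-κB-driven FRET β-lactamase reporter; graded compound concentrations for 18 h. NF-κB activation normalized to LPS (5 ng/mL) and expressed as percent activation.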
# [22] = biological target: Toll-like receptor 4/MD-2/CD14 (Mus musculus) (UniProt Q9QUK6+Q9JHF9+P10810); test: Activation of mouse TLR4/MD2 complex in mouse RAW264.7 cells assessed as induction of NFkappaB activation incubated for 18 hrs
# [23] = test system: BMDC; test: Induction of IL-6 production in TLR4-deficient mouse BMDC at 10 uM by ELISA; assay type: functional
# In short: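 BMDC from wild-type and TLR4-deficient mice stimulated with compound at 10 μM; IL-6 in culture supernatant by ELISA.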
# Chain of Toll-like receptor 4 (Homo sapiens) (O00206 whole entry): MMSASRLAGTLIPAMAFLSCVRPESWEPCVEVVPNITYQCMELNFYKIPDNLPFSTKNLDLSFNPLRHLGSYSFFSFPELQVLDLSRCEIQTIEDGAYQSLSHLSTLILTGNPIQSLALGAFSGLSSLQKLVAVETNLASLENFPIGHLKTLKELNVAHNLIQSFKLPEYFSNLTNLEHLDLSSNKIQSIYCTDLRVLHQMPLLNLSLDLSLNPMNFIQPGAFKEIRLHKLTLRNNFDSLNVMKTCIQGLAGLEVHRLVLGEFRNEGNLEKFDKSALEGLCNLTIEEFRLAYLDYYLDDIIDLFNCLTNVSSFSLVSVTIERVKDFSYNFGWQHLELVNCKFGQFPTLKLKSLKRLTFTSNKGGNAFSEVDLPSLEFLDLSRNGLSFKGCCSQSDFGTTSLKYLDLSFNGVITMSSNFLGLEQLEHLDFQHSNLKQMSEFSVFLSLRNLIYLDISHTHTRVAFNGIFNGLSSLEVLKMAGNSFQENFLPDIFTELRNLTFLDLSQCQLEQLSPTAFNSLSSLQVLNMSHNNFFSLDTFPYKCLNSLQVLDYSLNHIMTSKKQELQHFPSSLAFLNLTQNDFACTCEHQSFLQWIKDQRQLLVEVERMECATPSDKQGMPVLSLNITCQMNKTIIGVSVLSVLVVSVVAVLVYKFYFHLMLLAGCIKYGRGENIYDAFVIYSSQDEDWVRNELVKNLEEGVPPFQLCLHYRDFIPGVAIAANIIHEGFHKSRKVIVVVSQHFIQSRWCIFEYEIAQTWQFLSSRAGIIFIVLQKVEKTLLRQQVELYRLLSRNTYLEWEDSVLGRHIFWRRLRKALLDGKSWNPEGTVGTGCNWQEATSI
SMILES,Activity [1],Activity [2],Activity [3],also measured
CCNC(=O)c1nc(Nc2cc(Oc3ccccc3)cc([N+](=O)[O-])c2)c2ccccc2n1,2.2%,1.5%,107.4%,–
CCOC(=O)c1nc(Nc2cc(Oc3ccccc3I)cc([N+](=O)[O-])c2)c2ccccc2n1,65.5%,–,93.8%,–
COC(=O)c1nc(Nc2cc(Oc3ccccc3)cc([N+](=O)[O-])c2)c2ccccc2n1,0.4%,0.2%,116.4%,–
O=C(O)c1nc(Nc2cc(Oc3ccccc3Br)cc([N+](=O)[O-])c2)c2ccccc2n1,1.6%,0%,96.3%,–
Nc1cc(Nc2nc(C(=O)O)nc3ccccc23)cc(Oc2ccccc2)c1,1.1%,0.3%,105%,–
CCOC(=O)c1nc(Nc2cc(Oc3ccccc3Cl)cc([N+](=O)[O-])c2)c2ccccc2n1,73.9%,–,107.4%,–
CCOC(=O)c1nc(Nc2cc(Oc3ccccc3C(F)(F)F)cc([N+](=O)[O-])c2)c2ccccc2n1,58.7%,–,67.1%,–
NC(=O)c1nc(Nc2cc(Oc3ccccc3)cc([N+](=O)[O-])c2)c2ccccc2n1,0%,0.3%,78.4%,–
CC(C)OC(=O)c1nc(Nc2cc(Oc3ccccc3)cc([N+](=O)[O-])c2)c2ccccc2n1,7.4%,2.1%,65.6%,–
CCOC(=O)c1nc(Nc2cc(Oc3ccc(C)cc3)cc([N+](=O)[O-])c2)c2ccccc2n1,0.5%,0.4%,108.8%,–
O=C(O)c1nc(Nc2cc(Oc3ccccc3)cc([N+](=O)[O-])c2)c2ccccc2n1,0.6%,0.5%,84.5%,–
CC(C)OC(=O)c1nc(Nc2cc(Oc3ccccc3Br)cc([N+](=O)[O-])c2)c2ccccc2n1,67.8%,–,106.5%,–
CCOC(=O)c1nc(Nc2cc(Oc3ccccc3C)cc([N+](=O)[O-])c2)c2ccccc2n1,45.5%,–,96.7%,–
CCOC(=O)c1nc(Nc2cc(N)cc(Oc3ccccc3)c2)c2ccccc2n1,0.6%,0.3%,106.1%,–
CCOC(=O)c1nc(Nc2cc(Oc3ccccc3Br)cc([N+](=O)[O-])c2)c2ccccc2n1,79%,–,90.8%,–
CCOC(=O)c1nc(Nc2cc(Oc3ccccc3CC)cc([N+](=O)[O-])c2)c2ccccc2n1,4.2%,3.2%,98.9%,–
CCOC(=O)c1nc(Nc2cc(Oc3ccccc3)cc([N+](=O)[O-])c2)c2ccccc2n1,49.1%,–,93.5%,Activity [4]: Active; Activity [5]: inactive; Activity [6]: 117%; Activity [7]: Active; Activity [8]: inactive; Activity [9]: Active; Activity [10]: inactive; Activity [11]: Active; Activity [12]: inactive; Activity [13]: inactive; Activity [14]: Active; Activity [15]: Active; Activity [16]: Active; Activity [17]: 112%; Activity [18]: Active; Activity [19]: Active; Activity [20]: inactive; Activity [21]: Active; Activity [22]: Active; Activity [23]: inactive
CCOC(=O)c1nc(Nc2cc(Oc3c(C)cccc3C)cc([N+](=O)[O-])c2)c2ccccc2n1,0.6%,0%,106.3%,–
CCOC(=O)c1nc(Nc2cc(Oc3cccc(C)c3)cc([N+](=O)[O-])c2)c2ccccc2n1,14.5%,5.8%,109.9%,–
CC(C)CCOC(=O)c1nc(Nc2cc(Oc3ccccc3)cc([N+](=O)[O-])c2)c2ccccc2n1,8.4%,2.2%,63.4%,–
CCOC(=O)c1nc(Nc2cc(Oc3ccc4ccccc4c3)cc([N+](=O)[O-])c2)c2ccccc2n1,0.8%,0%,111.4%,–
